Measurements: article PMC3396390 (International Journal of Nanomedicine, 2012)
Values after ≈ are worked out from the molar mass of the structure shown. “Also recorded” adds a separate entry of the source. One block for each compound: values may come before it.

What was measured:
[1] = Brain distribution of DOX after iv injection; format: in vivo; settings: ICR mice, iv 2.5 mg DOX/kg
[2] = Saturated solubility of DOX in PBS; format: physicochemical; settings: phosphate-buffered saline (PBS), pH 7.2, aqueous buffer
[3] = In vivo imaging of DiR-loaded micelles; settings: nude mice, free dye (not shown)
Summary of the method: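 DiR physically entrapped in CS-SA micelles. Anesthetized nude mice were dosed via tail vein at 25 mg CS-SA/kg. Whole-body fluorescence was imaged at set time points after injection. The brain was excised 0.5 h post-injection for ex vivo fluorescence imaging, with a blank brain as negative control.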

Structure (SMILES): COc1cccc2c1C(=O)c1c(O)c3c(c(O)c1C2=O)C[C@@](O)(C(=O)CO)C[C@@H]3O[C@H]1C[C@H](N)[C@H](O)[C@H](C)O1.Cl [DOX · HCl, DOX hydrochloride]
drug detection in brain [1]: not detected in brain; also recorded: no drug signal was detected in brain

solubility [2]: 76 µg/mL (≈ 140 µM)
Structure (SMILES): COc1cccc2c1C(=O)c1c(O)c3c(c(O)c1C2=O)C[C@@](O)(C(=O)CO)C[C@@H]3O[C@H]1C[C@H](N)[C@H](O)[C@H](C)O1 [DOX, Doxorubicin]

fluorescence in brain [3]: fluorescence was not seen in brain
Structure (SMILES): CCCCCCCCCCCCCCCCCCN1/C(=C/C=C/C=C/C=C/C2=[N+](CCCCCCCCCCCCCCCCCC)c3ccccc3C2(C)C)C(C)(C)c2ccccc21.[I-] [DiR]
